Results on two molecules are retold here after PMC4767637 (Journal of molecular biology, 2016).

Assay [1] relates to pSTAT3. Description: 13C SQ-CPMG relaxation dispersion. Further details: species or system human. Particulars: 35 °C, 600 and 700 MHz, ~170 μM pSTAT3.
Assay [2] deals with pSTAT3 homodimer. The assay is described as follows: van't Hoff analysis of pSTAT3 monomer-dimer equilibrium by HMQC. Particulars: 25-45 °C, 700 MHz. It counts as binding, human. The essentials:
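His-tagged pSTAT3 (127-711), co-expressed with tyrosine kinase in E. coli TKB1, deuterated with Ile Cδ1 methyl 13CH3 labeling, in deuterated 10 mM MES pH 5.5, 2 mM TCEP, 0.03% sodium azide, 100% D2O. 2D 1H-13C HMQC at 700 MHz at 25, 30, 32, 34, 36, 38, 40 and 45 °C. Keq is the population ratio of exchanging species (a) and (b); ΔH0 and ΔS0 come from a linear fit of ln(Keq) vs 1/T.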

Assay [3] concerns pSTAT3 homodimer. Description: NMR CSP of pSTAT3 dimer versus uSTAT3. It counts as binding, human. Particulars: 2D 13C-1H HMQC, 25 °C.
In assay [4] the test system is I568F STAT3. The assay is described as follows: NMR CSP of I568F STAT3 relative to WT. As to conditions: 2D 13C-1H HMQC Ile spectra. Set-up: species or system human.

B1: pSTAT3: Tyr-705-phosphorylated STAT3 (protein)
chain: GQANHPTAAVVTEKQQMLEQHLQDVRKRVQDLEQKMKVVENLQDDFDFNYKTLKSQGDMQDLNGNNQSVTRQKMQQLEQMLTALDQMRRSIVSELAGLLSAMEYVQKTLTDEELADWKRRQQIACIGGPPNICLDRLENWITSLAESQLQTRQQIKKLEELQQKVSYKGDPIVQHRPMLEERIVELFRNLMKSAFVVERQPCMPMHPDRPLVIKTGVQFTTKVRLLVKFPELNYQLKIKVCIDKDSGDVAALRGSRKFNILGTNTKVMNMEESNNGSLSAEFKHLTLREQRCGNGGRANCDASLIVTEELHLITFETEVYHQGLKIDLETHSLPVVVISNICQMPNAWASILWYNMLTNNPKNVNFFTKPPIGTWDQVAEVLSWQFSSTTKRGLSIEQLTTLAEKLLGPGVNYSGCQITWAKFCKENMAGKGFSFWVWLDNIIDLVKKYILALWNEGYIMGFISKERERAILSTKPPGTFLLRFSESSKEGGVTFTWVEKDISGKTQIQSVEPYTKQQLNNMSFAEIIMGYKIMDATNILVSPLVYLYPDIPKEEAFGKYCRPESQEHPEADPGSAAPYLKTKFI
modifications: phosphotyrosine at 705; left off: His6, C-terminal, state not stated
As for B1, the “change in Rex of I568, pSTAT3 dimer versus pY904-bound uSTAT3” value in assay [1] is “Larger increases in the Rex of I568 were observed for the dimeric pSTAT3 than for pY904-bound uSTAT3”. For the same molecule, the “ΔS° of monomer-dimer equilibrium (I568 and I654)” value in assay [2] (residues I568 (LD) and I654 (SH2)) amounted to 47.0 ± 3.7 cal/mol•K. In assay [2] (residues I653 and I711), the “ΔS° of monomer-dimer equilibrium (I653 and I711)” value turned out to be 42.2 ± 1.6 cal/mol•K. In addition, the “CSPs of pSTAT3 dimer” value in assay [3] was “Additional CSPs unique to pSTAT3 were observed at I653 and I711”.

B2: I568F: HIES associated STAT3 mutation in the LD (protein)
chain: GQANHPTAAVVTEKQQMLEQHLQDVRKRVQDLEQKMKVVENLQDDFDFNYKTLKSQGDMQDLNGNNQSVTRQKMQQLEQMLTALDQMRRSIVSELAGLLSAMEYVQKTLTDEELADWKRRQQIACIGGPPNICLDRLENWITSLAESQLQTRQQIKKLEELQQKVSYKGDPIVQHRPMLEERIVELFRNLMKSAFVVERQPCMPMHPDRPLVIKTGVQFTTKVRLLVKFPELNYQLKIKVCIDKDSGDVAALRGSRKFNILGTNTKVMNMEESNNGSLSAEFKHLTLREQRCGNGGRANCDASLIVTEELHLITFETEVYHQGLKIDLETHSLPVVVISNICQMPNAWASILWYNMLTNNPKNVNFFTKPPIGTWDQVAEVLSWQFSSTTKRGLSIEQLTTLAEKLLGPGVNYSGCQITWAKFCKENMAGKGFSFWVWLDNFIDLVKKYILALWNEGYIMGFISKERERAILSTKPPGTFLLRFSESSKEGGVTFTWVEKDISGKTQIQSVEPYTKQQLNNMSFAEIIMGYKIMDATNILVSPLVYLYPDIPKEEAFGKYCRPESQEHPEADPGSAAPYLKTKFI
modifications: left off: His6, C-terminal, state not stated
For the molecule B2, the “CSP of I568F mutant relative to WT” value in assay [4] is recorded as “significant CSP relative to WT protein in all structured domains of STAT3, from the CCD to SH2”.
